In ChEMBL document CHEMBL3421557, “Sesamol reduces the atherogenicity of electronegative L5 LDL in vivo and in vitro” (J Nat Prod, 2015):
Calls of active or inactive are those of the source. The rule behind the calls is not given here.

What was measured:
[1] = test system: Syrian golden hamster; assay: Toxicity in high-fat diet fed Syrian hamster assessed as mortality at 50 to 100 mg/kg, po administered for 16 weeks measured over 22 weeks; type: organism-based, Mesocricetus auratus; set-up: dose 50-100 mg/kg, route oral; details: in vivo, 3696 h
[2] = test system: Syrian golden hamster; assay: Toxicity in high-fat diet fed Syrian hamster assessed as change in body weight at 50 to 100 mg/kg, po administered for 16 weeks measured over 22 weeks; type: organism-based, Mesocricetus auratus; set-up: dose 50-100 mg/kg, route oral; details: in vivo, 3696 h
[3] = test system: Syrian golden hamster; assay: Antiatherogenic activity in high-fat diet fed po dosed Syrian hamster assessed as decrease in total LDL electronegativity administered for 16 weeks by agarose gel electrophoresis; type: functional, organism-based; details: Mesocricetus auratus
Summary of the method: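 Total LDL from hamsters fed 16 weeks as chow, HFD, or HFD plus 50 or 100 mg/kg by gavage in 0.5% CMC. LDL isolated by KBr ultracentrifugation with EDTA and nitrogen protection. Samples of 2.5 µg run on 0.7% agarose (90 mM Tris/90 mM boric acid, pH 8.2) at 100 V for 1.4 h to assess electronegativity.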

[4] = test system: Syrian golden hamster; assay: Antiatherogenic activity in high-fat diet fed po dosed Syrian hamster assessed as decrease in plasma L5 level administered for 16 weeks by fast protein liquid chromatographic analysis; type: functional, organism-based; details: Mesocricetus auratus
[5] = test system: Syrian golden hamster; assay: Antiatherogenic activity in high-fat diet fed Syrian hamster assessed as decrease in plasma total cholesterol level at 50 to 100 mg/kg, po administered for 16 weeks by automated analyzer relative to high-fat diet fed control; type: functional, organism-based; details: Mesocricetus auratus
Summary of the method: (§1)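 High-fat-diet hamsters gavaged 50 or 100 mg/kg in 0.5% CMC for 16 weeks (n = 8/group); chow and HFD controls received vehicle. Serum from fasted blood (3000g, 10 min) was assayed for TC, TG, VLDL-C, LDL-C and HDL-C with enzymatic kits on an automated analyzer. Mean ± SD, Student's t-test versus HFD group.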

[6] = test system: Syrian golden hamster; assay: Antiatherogenic activity in high-fat diet fed Syrian hamster assessed as decrease in plasma very-low-density lipoprotein cholesterol level at 50 to 100 mg/kg, po administered for 16 weeks by automated analyzer relative to high-fat diet fed control; type: functional, organism-based; details: Mesocricetus auratus; summary of the method: as §1
[7] = test system: Syrian golden hamster; assay: Antiatherogenic activity in high-fat diet fed Syrian hamster assessed as decrease in plasma low-density lipoprotein cholesterol level at 50 to 100 mg/kg, po administered for 16 weeks by automated analyzer relative to high-fat diet fed control; type: functional, organism-based; details: Mesocricetus auratus; summary of the method: as §1
[8] = test system: Syrian golden hamster; assay: Antiatherogenic activity in high-fat diet fed Syrian hamster assessed as decrease in plasma trigylceride level at 50 to 100 mg/kg, po administered for 16 weeks by automated analyzer relative to high-fat diet fed control; type: functional, organism-based; details: Mesocricetus auratus; summary of the method: as §1
[9] = test system: Syrian golden hamster; assay: Antiatherogenic activity in high-fat diet fed Syrian hamster assessed as reduction of atherosclerotic lesions size in aortic arch at 50 mg/kg, po administered for 16 weeks by oil red o staining-based assay relative to high-fat diet fed control; type: functional, Mesocricetus auratus; set-up: scale not given: the % may be the effect or the level left
Summary of the method: (§2)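 High-fat-diet hamsters gavaged 50 or 100 mg/kg in 0.5% CMC for 16 weeks (n = 8/group). Aorta from root to mid-descending thoracic segment was fixed in 4% PFA and stained with 0.6% Oil Red O in 60% isopropanol for 30 min. Plaque area was taken as a ratio of total luminal area from stereoscope en face images. Mean ± SD, t-test.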

[10] = test system: Syrian golden hamster; assay: Antiatherogenic activity in high-fat diet fed Syrian hamster assessed as reduction of atherosclerotic lesions size in aortic arch at 100 mg/kg, po administered for 16 weeks by oil red o staining-based assay relative to high-fat diet fed control; type: functional, Mesocricetus auratus; set-up: scale not given: the % may be the effect or the level left; summary of the method: as §2
[11] = test system: Syrian golden hamster; assay: Antiatherogenic activity in high-fat diet fed Syrian hamster assessed as decrease in plasma L5 level at 50 mg/kg, po administered for 16 weeks by fast protein liquid chromatographic analysis (reference value: 13.7%); type: functional, Mesocricetus auratus; set-up: scale not given: the % may be the effect or the level left
[12] = test system: Syrian golden hamster; assay: Antiatherogenic activity in high-fat diet fed Syrian hamster assessed as decrease in plasma L5 level at 100 mg/kg, po administered for 16 weeks by fast protein liquid chromatographic analysis (reference value: 13.7%); type: functional, Mesocricetus auratus; set-up: scale not given: the % may be the effect or the level left
[13] = species: Homo sapiens; assay: Inhibition of L5-induced apoptosis in HAEC preincubated for 30 mins followed by L5 induction measured after 24 hrs by Hoechst 33342 and calcein-AM staining-based fluorescence microscopic analysis; type: functional
Summary of the method: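 Subconfluent HAECs pretreated 30 min with vehicle (0.1% DMSO) or agent (0.3, 1, 3 µM), then ± L5 (50 µg/mL; L1 as negative control) for 24 h. Cells stained 10 min with 1 µM Hoechst 33342 plus calcein-AM and imaged by epifluorescence. Condensed or fragmented nuclei were scored as apoptotic; percentage of apoptotic cells from 6 samples, mean ± SD, t-test.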

[14] = test system: Syrian golden hamster; assay: Antiatherogenic activity in high-fat diet fed Syrian hamster assessed as downregulation of active caspase-3 expression in aorta at 50 to 100 mg/kg, po administered for 16 weeks by immunohistochemical analysis; type: functional, organism-based; details: Mesocricetus auratus
[15] = species: Homo sapiens; assay: Inhibition of L5-induced caspase-3 activation in HAEC preincubated for 30 mins followed by L5 induction measured after 24 hrs by immunoblot analysis; type: functional
Summary of the method: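 HAECs pretreated 30 min with vehicle (0.1% DMSO) or agent (0.3–3 µM), then ± L5 (50 µg/mL) 24 h. Cleaved caspase-3 immunoblot normalized to β-actin relative to vehicle control. Densitometry, n = 4, mean ± SD, Student's t-test.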

[16] = target: Oxidized low-density lipoprotein receptor 1 (Homo sapiens) (UniProt P78380); assay: Inhibition of LOX1-induced DiI-L5 endocytosis in HAEC at 3 uM preincubated for 30 mins followed by DiI-L5 treatment measured after 8 hrs by fluorescence microscopic analysis
Summary of the method: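 L5 labeled with DiI (1 mg/mL L5 with 80 µM DiI, 37 °C overnight), re-isolated by ultracentrifugation and dialyzed. HAECs were pretreated ± 3 µM agent for 30 min, then given DiI-L5 (50 µg/mL) for 8 h. Internalization was imaged by fluorescence microscopy with Hoechst nuclear counterstain.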

[17] = species: Homo sapiens; assay: Inhibition of L5-induced LOX1 expression in HAEC at 0.3 to 3 uM by immunoblot analysis; type: functional
Summary of the method: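 HAECs exposed to agent at the indicated concentrations with L5 (50 µg/mL). LOX-1 immunoblot on lysates, normalized to β-actin relative to untreated control. Densitometry from 4 independent experiments, mean ± SD, Student's t-test.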

[18] = target: Oxidized low-density lipoprotein receptor 1 (Homo sapiens) (UniProt P78380); assay: Inhibition of L5-activated LOX1-induced p38 MAPK phosphorylation in HAEC preincubated for 30 mins followed by L5 induction measured after 120 mins by Western blot analysis
Summary of the method: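 HAECs pretreated 30 min with TS92 anti-LOX-1 antibody (10 µg/mL), SB203580 (2 µM) or vehicle, then ± L5 or L1 control (50 µg/mL) for 120 min. Phospho-p38 immunoblot normalized to total p38. Densitometry, 4 experiments, mean ± SD.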

[19] = target: MAP kinase p38 (Homo sapiens) (UniProt O15264+Q15759+Q16539+P53778); assay: Activation of PI3K/Akt/eNOS signaling in HAEC assessed as inhibition of L5-induced p38 MAPK phosphorylation preincubated for 30 mins followed by L5 induction measured after 120 mins by Western blot analysis in presence of PI3K inhibitor wortmannin, Akt inhibitor, eNOS inhibitor L-NAME; type: protein assay
Summary of the method: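 HAECs pretreated 30 min with vehicle (0.1% DMSO), wortmannin (20 nM), Akt inhibitor (2 nM) or L-NAME (0.1 mM), then ± agent (0.3, 1 or 3 µM) 30 min, then L5 (50 µg/mL) 120 min. Phospho-p38 MAPK immunoblot normalized to total p38 MAPK relative to vehicle control. Densitometry, 4 independent experiments, mean ± SD, t-test.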

[20] = species: Homo sapiens; assay: Activation of PI3K/Akt/eNOS signaling in HAEC assessed as inhibition of L5-induced caspase-3 activation preincubated for 30 mins followed by L5 induction measured after 24 hrs by Western blot analysis in presence of PI3K inhibitor wortmannin, Akt inhibitor, eNOS inhibitor L-NAME
Summary of the method: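 Primary HAECs (passage 3–4, 2% FBS complete medium) pretreated 30 min with vehicle (0.1% DMSO) or L-NAME (0.1 mM), then 3 µM test agent 30 min, then ± L5 (50 µg/mL) 24 h. Active caspase-3 measured by immunoblot on 50 µg lysate, normalized to β-actin relative to vehicle control. Densitometry, n = 4, mean ± SD, Student's t-test.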

[21] = target: T1, Nitric oxide synthase 3 (Homo sapiens) (UniProt P29474); assay: Induction of eNOS phosphorylation in HAEC at 3 uM after 10 to 30 mins by Western blot analysis
T1 sequence (whole entry): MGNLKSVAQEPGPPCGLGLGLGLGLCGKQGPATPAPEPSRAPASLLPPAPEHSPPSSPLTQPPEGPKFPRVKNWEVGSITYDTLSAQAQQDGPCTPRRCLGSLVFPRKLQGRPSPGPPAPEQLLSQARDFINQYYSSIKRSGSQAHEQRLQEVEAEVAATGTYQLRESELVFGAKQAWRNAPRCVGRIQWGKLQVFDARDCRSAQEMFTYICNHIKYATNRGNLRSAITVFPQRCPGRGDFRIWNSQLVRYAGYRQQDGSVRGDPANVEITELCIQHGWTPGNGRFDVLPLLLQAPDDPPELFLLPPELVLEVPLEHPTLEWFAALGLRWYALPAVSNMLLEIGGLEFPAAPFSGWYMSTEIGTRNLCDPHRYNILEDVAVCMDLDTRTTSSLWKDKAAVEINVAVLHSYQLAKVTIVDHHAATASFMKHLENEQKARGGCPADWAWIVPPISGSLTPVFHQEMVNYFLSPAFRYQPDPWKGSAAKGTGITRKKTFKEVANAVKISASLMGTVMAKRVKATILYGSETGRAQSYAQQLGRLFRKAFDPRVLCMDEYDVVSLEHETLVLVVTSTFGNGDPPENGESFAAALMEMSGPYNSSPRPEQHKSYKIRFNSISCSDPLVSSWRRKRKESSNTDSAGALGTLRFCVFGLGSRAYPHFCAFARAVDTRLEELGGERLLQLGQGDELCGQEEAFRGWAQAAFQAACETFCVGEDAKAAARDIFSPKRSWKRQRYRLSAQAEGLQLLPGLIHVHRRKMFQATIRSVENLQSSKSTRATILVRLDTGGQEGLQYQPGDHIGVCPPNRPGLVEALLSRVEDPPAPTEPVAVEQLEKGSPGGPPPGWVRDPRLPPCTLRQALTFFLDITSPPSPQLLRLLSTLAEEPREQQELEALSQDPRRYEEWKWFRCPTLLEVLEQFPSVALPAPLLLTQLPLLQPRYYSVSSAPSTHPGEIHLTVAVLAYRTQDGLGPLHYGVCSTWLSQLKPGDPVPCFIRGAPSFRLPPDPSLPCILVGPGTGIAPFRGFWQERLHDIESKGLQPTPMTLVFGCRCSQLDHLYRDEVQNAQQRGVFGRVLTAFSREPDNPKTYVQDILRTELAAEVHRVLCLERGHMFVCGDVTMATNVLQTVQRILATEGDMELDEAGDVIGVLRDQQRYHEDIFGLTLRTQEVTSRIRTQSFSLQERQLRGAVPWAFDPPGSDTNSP
Summary of the method: (§3)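 HAECs treated with 3 µM agent or vehicle (0.1% DMSO) for 10, 30, 60, 120 and 240 min. Lysates were immunoblotted for p-eNOS and p-Akt, normalized to total eNOS or Akt relative to vehicle control. Densitometry, 4 independent experiments, mean ± SD, Student's t-test.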

[22] = target: T1, Nitric oxide synthase 3 (Homo sapiens); assay: Induction of eNOS phosphorylation in HAEC at 3 uM after 60 to 240 mins by Western blot analysis; summary of the method: as §3
[23] = species: Homo sapiens; assay: Induction of Akt phosphorylation in HAEC at 3 uM after 10 to 30 mins by Western blot analysis; summary of the method: as §3
[24] = species: Homo sapiens; assay: Induction of Akt phosphorylation in HAEC at 3 uM after 60 to 240 mins by Western blot analysis; summary of the method: as §3
[25] = target: T1, Nitric oxide synthase 3 (Homo sapiens); assay: Induction of eNOS phosphorylation in HAEC at 3 uM measured at 30 mins by Western blot analysis in presence of wortmannin and Akt inhibitor
Summary of the method: (§4)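 HAECs pretreated 30 min with vehicle (0.1% DMSO), 20 nM wortmannin or 2 nM Akt inhibitor, then ± 3 µM agent for 30 min. p-Akt and p-eNOS were immunoblotted and normalized to β-actin relative to vehicle control. Densitometry, n = 4 independent experiments, mean ± SD, t-test.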

[26] = species: Homo sapiens; assay: Induction of Akt phosphorylation in HAEC at 3 uM measured at 30 mins by Western blot analysis in presence of wortmannin and Akt inhibitor; summary of the method: as §4
[27] = species: Homo sapiens; assay: Reversal of L5-induced Akt dephosphorylation in HAEC at 3 uM preincubated for 30 mins followed by L5 induction measured after 24 hrs by Western blot analysis
Summary of the method: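 HAECs pretreated 30 min with vehicle (0.1% DMSO) or 3 µM agent, then ± L5 (50 µg/mL) for 24 h. p-Akt immunoblot normalized to β-actin relative to vehicle control. Densitometry, 4 independent experiments, mean ± SD, Student's t-test.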

## Oc1ccc2c(c1)OCO2
[1]
  Activity: Non-toxic
[2]
  Activity: Non-toxic
[3]
  Activity: Dose-dependent effect
[4]
  Activity: Dose-dependent effect
[5]
  Activity: Active
[6]
  Activity: Active
[7]
  Activity: Active
[8]
  Activity: Active
[9]
  Activity: 31.5%
[10]
  Activity: 47.3%
[11]
  Activity: 9.5%
[12]
  Activity: 5.7%
[13]
  inhibition: Dose-dependent effect
[14]
  Activity: Active
[15]
  inhibition: Dose-dependent effect
[16]
  inhibition: Active
[17]
  inhibition: Active
[18]
  inhibition: Dose-dependent effect
[19]
  inhibition: inactive
[20]
  inhibition: inactive
[21]
  Activity: Active
[22]
  Activity: inactive
[23]
  Activity: Active
[24]
  Activity: inactive
[25]
  Activity: inactive
[26]
  Activity: inactive
[27]
  Activity: Active
